{"data": "Experimental data pooled from the literature", "matrix": "plasma", "note": "Protocols differ between the studies behind these lines."}
{"species": "female rat", "route": "subcutaneous", "dose": "40 mg/kg", "setting": "multiple doses, once daily", "AUC(0-t)": "17 µM·h", "Compound": "Cc1ccc2c(c1)C(=O)[C@]1(O)CCN(c3ccc4nc(C)ccc4c3)C1=N2.Cl"}
{"species": "female Wistar rat", "route": "oral", "dose": "1 mg/kg", "setting": "single dose", "AUC(0-t)": "40.9 µg·h/mL", "Compound": "CC(=O)O[C@@H]1CC[C@@]2(C)[C@@H](CC[C@]3(C)[C@@H]2C(=O)C=C2[C@@H]4[C@@H](C)[C@H](C)CC[C@]4(C)CC[C@]23C)[C@@]1(C)C(=O)O"}
{"species": "male Sprague-Dawley rat", "route": "oral", "dose": "2 mg/kg", "setting": "single dose", "AUC(0-t)": "4.58 µg·h/mL", "Compound": "CCOc1c([C@H](C)n2nc(C)c3c(N)ncnc32)cc(Cl)c(F)c1[C@@H]1CNC(=O)C1"}
{"species": "male Sprague-Dawley rat", "route": "oral", "dose": "36 mg/kg", "AUC(0-t)": "3.12 µg·h/mL", "Compound": "C1=C/COCc2cc(ccc2OCCN2CCCC2)Nc2nccc(n2)-c2cccc(c2)COC/1"}
{"species": "male Sprague-Dawley rat", "route": "oral", "dose": "10 mg/kg", "AUC(0-t)": "3.16 µg·h/mL", "Compound": "C[C@H]1Oc2cc(cnc2N)-c2c(nn(C)c2C#N)CN(C)C(=O)c2ccc(F)cc21"}
{"species": "male Sprague-Dawley rat", "route": "oral", "dose": "8 mg/kg", "setting": "single dose", "AUC(0-t)": "1.94 µg·h/mL", "Compound": "CCCc1nc2c(C)cc(-c3nc4ccccc4n3C)cc2n1Cc1ccc(-c2ccccc2C(=O)O)cc1"}
{"species": "Sprague-Dawley rat", "route": "oral", "dose": "40 mg/kg", "AUC(0-t)": "6.55 µg·h/mL", "Compound": "CC[C@@H]([C@H](C)O)n1ncn(-c2ccc(N3CCN(c4ccc(OC[C@@H]5CO[C@@](Cn6cncn6)(c6ccc(F)cc6F)C5)cc4)CC3)cc2)c1=O"}
{"species": "male Sprague-Dawley rat", "route": "oral", "dose": "80 mg/kg", "AUC(0-t)": "0.00374 µg·h/mL", "Compound": "C[C@@]12C[C@@]3(O)O[C@@H](O1)[C@]1(COC(=O)c4ccccc4)[C@H]3C[C@@]12O[C@@H]1O[C@H](CO)[C@@H](O)[C@H](O)[C@H]1O"}
{"species": "male Sprague-Dawley rat", "route": "oral", "dose": "5 mg/kg", "AUC(0-t)": "2.15 µg·h/mL", "Compound": "COc1cc(-c2cc(C(C)=O)n3ccccc23)c(OC)cc1Cn1ccnc1"}
{"species": "male rat", "route": "intravenous", "dose": "2.5 mg/kg", "AUC(0-t)": "2.56 µg·h/mL", "Compound": "CCCCC(=O)Nc1ccc(-c2ccc3ncn(CCC)c(=O)c3c2)cn1"}
{"species": "male Sprague-Dawley rat", "route": "oral", "dose": "10 mg/kg", "setting": "single dose", "AUC(0-t)": "0.0238 µg·h/mL", "Compound": "CONC(=O)c1cccc2c1cc(C)n2-c1nc2c(c(NCc3ccccc3)n1)CCCN2"}
{"species": "male Sprague-Dawley rat", "route": "intravenous", "dose": "11.25 mg/kg", "AUC(0-t)": "24.9 µg·h/mL", "Compound": "Cn1c(=O)c2[nH]cnc2n(C)c1=O"}
{"species": "male Sprague-Dawley rat", "route": "intravenous", "dose": "1 mg/kg", "AUC(0-t)": "0.309 µg·h/mL", "Compound": "O=C1CCC(N2Cc3cc(C4CCN(Cc5ccccc5)CC4)ccc3C2=O)C(=O)N1 (stereo not drawn)"}
{"species": "male Sprague-Dawley rat", "route": "intravenous", "dose": "2 mg/kg", "AUC(0-t)": "1.62 µg·h/mL", "Compound": "COc1nc(-c2cccc(-c3ccccc3)c2C)ccc1CNCCNC(=O)CCCCCCCCCCC(=O)N1CCN(CCNC(=O)c2cc3c(=O)n4cccc(C)c4nc3n(CCc3cccs3)c2=N)CC1"}
{"species": "rat", "route": "intravenous", "dose": "2 mg/kg", "AUC(0-t)": "0.637 µg·h/mL", "Compound": "COc1ccc(-c2coc3cc(O)cc(O)c3c2=O)cc1"}
{"species": "female Sprague-Dawley rat", "route": "intravenous", "dose": "5 mg/kg", "AUC(0-t)": "0.0299 µg·h/mL", "Compound": "COc1ccc(N(Cc2csc(-c3ccccc3)n2)C(=O)CCCCCC(=O)NO)cc1"}
{"species": "male Wistar rat", "route": "subcutaneous", "dose": "125 mg/kg", "setting": "single dose", "AUC(0-t)": "2450 µg·h/mL", "Compound": "CCCCCCCCCC(=O)N[C@@H](Cc1c[nH]c2ccccc12)C(=O)N[C@H](CC(N)=O)C(=O)N[C@@H](CC(=O)O)C(=O)N[C@@H]1C(=O)NCC(=O)N[C@@H](CCCN)C(=O)N[C@@H](CC(=O)O)C(=O)N[C@H](C)C(=O)N[C@@H](CC(=O)O)C(=O)NCC(=O)N[C@H](CO)C(=O)N[C@@H]([C@H](C)CC(=O)O)C(=O)N[C@@H](CC(=O)c2ccccc2N)C(=O)O[C@@H]1C"}
{"species": "male Sprague-Dawley rat", "route": "intravenous", "dose": "5 mg/kg", "AUC(0-t)": "160 µg·h/mL", "Compound": "Nc1ccn([C@@H]2O[C@H](CO)[C@@H](O)C2(F)F)c(=O)n1"}
